According to ChEMBL document CHEMBL1777808, “Preparation and pharmacological evaluation of a novel series of 2-(phenylthio)benzo[b]thiophenes as selective MT2 receptor ligands” (Eur J Med Chem, 2011):

Key:
Homo sapiens = species on record: Homo sapiens; assay: Selectivity ratio of Ki for human MT1 receptor to Ki for human MT2 receptor
Method in brief: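 Ki values from competition binding on membranes of stably transfected CHO cells (human MT1 or MT2). Ratio is MT1 Ki over MT2 Ki.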

[1] = target: T1, Melatonin receptor type 1A (Homo sapiens, UniProt P48039); assay: Displacement of 2-[125I]iodomelatonin from human MT1 receptor expressed in CHO cells; assay type: cell-based
T1 sequence (P48039 whole entry): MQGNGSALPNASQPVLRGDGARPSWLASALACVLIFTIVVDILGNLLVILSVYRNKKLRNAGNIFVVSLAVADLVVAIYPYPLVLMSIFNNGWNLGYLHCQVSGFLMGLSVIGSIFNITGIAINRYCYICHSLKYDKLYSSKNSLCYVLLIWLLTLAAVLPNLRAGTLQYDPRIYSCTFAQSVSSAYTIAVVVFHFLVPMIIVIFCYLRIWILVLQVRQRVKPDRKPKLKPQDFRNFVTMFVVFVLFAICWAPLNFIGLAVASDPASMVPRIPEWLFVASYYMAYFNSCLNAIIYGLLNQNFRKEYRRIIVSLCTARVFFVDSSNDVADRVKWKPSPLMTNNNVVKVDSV

[2] = target: T2, Melatonin receptor type 1B (Homo sapiens, UniProt P49286); assay: Displacement of 2-[125I]iodomelatonin from human MT2 receptor expressed in CHO cells; assay type: cell-based
T2 sequence (P49286 whole entry): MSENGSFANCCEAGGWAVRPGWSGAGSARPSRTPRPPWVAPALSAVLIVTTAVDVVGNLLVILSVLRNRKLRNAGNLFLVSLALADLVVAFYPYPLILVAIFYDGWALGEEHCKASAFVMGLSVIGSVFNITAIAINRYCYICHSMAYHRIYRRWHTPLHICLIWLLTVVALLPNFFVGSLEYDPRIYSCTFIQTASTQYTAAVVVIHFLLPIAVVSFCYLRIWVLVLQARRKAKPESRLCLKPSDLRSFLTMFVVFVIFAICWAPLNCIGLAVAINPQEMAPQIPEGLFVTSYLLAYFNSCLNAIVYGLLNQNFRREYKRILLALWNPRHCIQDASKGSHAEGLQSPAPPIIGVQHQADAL

[3] = target: T2, Melatonin receptor type 1B; assay: Agonist activity at human MT2 receptor expressed in CHO cells by [35S]GTPgamma binding assay; assay type: functional, cell-based
[4] = target: T1, Melatonin receptor type 1A; assay: Agonist activity at human MT1 receptor expressed in CHO cells by [35S]GTPgamma binding assay; assay type: functional, cell-based
[5] = target: T3, Melatonin receptor type 1B (Homo sapiens) (UniProt P49286); assay: Agonist activity at human MT2 receptor expressed in CHO cells by [35S]GTPgamma binding assay relative to melatonin; assay type: functional, cell-based
T3 sequence (whole entry): T2 sequence (P49286 whole entry)

[6] = target: T1, Melatonin receptor type 1A; assay: Agonist activity at human MT1 receptor expressed in CHO cells by [35S]GTPgamma binding assay relative to melatonin; assay type: functional, cell-based
[7] = target: T1, Melatonin receptor type 1A; assay: Antagonist activity at human MT1 receptor expressed in CHO cells assessed as inhibition of melatonin-induced [35S]GTPgamma binding; assay type: functional, cell-based
Method in brief: (§1)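 Then 0.2 nM [35S]GTPγS added, 1 h at room temperature in HEPES pH 7.4/NaCl/MgCl2/GDP/saponin buffer. Filtration, three ice-cold washes.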

[8] = target: T3, Melatonin receptor type 1B (Homo sapiens); assay: Antagonist activity at human MT2 receptor expressed in CHO cells assessed as inhibition of melatonin-induced [35S]GTPgamma binding; assay type: functional, cell-based; method in brief: as §1

SMILES	Ratio Ki (Homo sapiens)	Ki [1]	Ki [2]	EC50 [3]	EC50 [4]	Emax [5]	Emax [6]	Kb [7]	Kb [8]	Imax [7]	Imax [8]
O=C(NCCc1c(Sc2ccc(F)cc2)sc2ccc(F)cc12)C1CCC1	4.7	915 nM	194 nM								
O=C(CCCCl)NCCc1c(Sc2ccc(F)cc2)sc2ccc(F)cc12	115	2860 nM	24.8 nM								
O=C(CBr)NCCc1c(Sc2ccc(F)cc2)sc2ccc(F)cc12	4.2	22.1 nM	5.21 nM	7.27 nM	> 10000 nM	47%					
C=CCC(=O)NCCc1c(Sc2ccc(F)cc2)sc2ccc(F)cc12	220	52.8 nM	0.24 nM	2.15 nM	188 nM	52.4%	45%				
CC(=O)NCCc1csc2ccc(F)cc12	5	24.6 nM	4.87 nM	0.68 nM	23.8 nM	61%	87%	62.8 nM	> 10000 nM		
C=CC(=O)NCCc1c(Sc2ccc(F)cc2)sc2ccc(F)cc12	22	236 nM	10.7 nM								
CC(=O)NCCc1c(Sc2ccc(F)cc2)sc2ccc(F)cc12	65.5	57 nM	0.87 nM	0.64 nM	202 nM	42%	33%				
CCC(=O)NCCc1c(Sc2ccc(F)cc2)sc2ccc(F)cc12	51.4	226 nM	4.4 nM	> 10000 nM	> 10000 nM			42 nM	0.67 nM	115%	92%
